Measurements as given in ChEMBL document CHEMBL5247575 (J Med Chem, 2018).

Columns and labels:
Pseudomonas aeruginosa [1] = experiment: Antibacterial activity against Pseudomonas aeruginosa CL232 by broth microdilution method; assay type: functional
Klebsiella pneumoniae [2] = experiment: Synergistic antibacterial activity against Klebsiella pneumoniae 972/1910 producing KPC-3 assessed as cefepime MIC at 4 ug/ml by broth microdilution method; assay type: functional; conditions: dose 4 µg/ml
Klebsiella pneumoniae [3] = experiment: Antibacterial activity against Klebsiella pneumoniae jefferson 1775 producing OXA-48 by broth microdilution method; assay type: functional
Acinetobacter baumannii [4] = experiment: Synergistic antibacterial activity against Acinetobacter baumannii PR363 producing OXA-23 assessed as meropenem MIC at 4 ug/ml by broth microdilution method; assay type: functional; conditions: dose 4 µg/ml
Klebsiella pneumoniae [5] = experiment: Synergistic antibacterial activity against Klebsiella pneumoniae 1354/2241 producing KPC-3 assessed as cefepime MIC at 4 ug/ml by broth microdilution method; assay type: functional; conditions: dose 4 µg/ml
How it was run: (§1)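 Broth microdilution per CLSI guidelines, using custom frozen panels. […] Each partner drug was also tested alone. MICs were run in triplicate and the modal value is reported.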

Bacteria [6] = experiment: Inhibition of bacteria PDC-3 assessed as half life using nitrocefin as substrate
Klebsiella pneumoniae [7] = experiment: Synergistic antibacterial activity against Klebsiella pneumoniae 11978 producing OXA-48 assessed as meropenem MIC at 4 ug/ml by broth microdilution method; assay type: functional; conditions: dose 4 µg/ml; how it was run: as §1
Acinetobacter baumannii [8] = experiment: Synergistic antibacterial activity against ADC deleted Acinetobacter baumannii transfected with pWH1266 producing OXA-24/40 assessed as cefepime MIC at 4 ug/ml by broth microdilution method; assay type: functional; conditions: dose 4 µg/ml
Klebsiella pneumoniae [9] = experiment: Synergistic antibacterial activity against Klebsiella pneumoniae 935/1884 producing KPC-3 assessed as meropenem MIC at 4 ug/ml by broth microdilution method; assay type: functional; conditions: dose 4 µg/ml
Acinetobacter baumannii [10] = experiment: Synergistic antibacterial activity against Acinetobacter baumannii PR359 producing OXA-23 assessed as cefepime MIC at 4 ug/ml by broth microdilution method; assay type: functional; conditions: dose 4 µg/ml
Klebsiella pneumoniae [11] = experiment: Synergistic antibacterial activity against Klebsiella pneumoniae 1084/1957 producing KPC-3 assessed as cefepime MIC at 4 ug/ml by broth microdilution method; assay type: functional; conditions: dose 4 µg/ml; how it was run: as §1
Acinetobacter baumannii [12] = experiment: Synergistic antibacterial activity against Acinetobacter baumannii PR448 producing OXA-23 assessed as meropenem MIC at 4 ug/ml by broth microdilution method; assay type: functional; conditions: dose 4 µg/ml
Klebsiella pneumoniae [13] = experiment: Synergistic antibacterial activity against Klebsiella pneumoniae 901/1860 producing KPC-3 assessed as meropenem MIC at 4 ug/ml by broth microdilution method; assay type: functional; conditions: dose 4 µg/ml
Acinetobacter baumannii [14] = experiment: Synergistic antibacterial activity against ADC deleted Acinetobacter baumannii transfected with pWH1266 producing OXA-24/40 assessed as meropenem MIC at 4 ug/ml by broth microdilution method; assay type: functional; conditions: dose 4 µg/ml
Klebsiella pneumoniae [15] = experiment: Synergistic antibacterial activity against Klebsiella pneumoniae 977/1916 producing KPC-3 assessed as meropenem MIC at 4 ug/ml by broth microdilution method; assay type: functional; conditions: dose 4 µg/ml
Klebsiella pneumoniae [16] = experiment: Synergistic antibacterial activity against Klebsiella pneumoniae 660/1568 producing KPC-3 assessed as meropenem MIC at 4 ug/ml by broth microdilution method; assay type: functional; conditions: dose 4 µg/ml; how it was run: as §1
Acinetobacter baumannii [17] = experiment: Synergistic antibacterial activity against Acinetobacter baumannii PR381 producing OXA-24/40 assessed as cefepime MIC at 4 ug/ml by broth microdilution method; assay type: functional; conditions: dose 4 µg/ml
Escherichia coli [18] = experiment: Antibacterial activity against Escherichia coli DH10B transfected with pBC SK (-) OXA-48 by broth microdilution method; assay type: functional
Pseudomonas aeruginosa [19] = experiment: Synergistic antibacterial activity against Pseudomonas aeruginosa CL232 assessed as meropenem MIC at 4 ug/ml by broth microdilution method; assay type: functional; conditions: dose 4 µg/ml
Klebsiella pneumoniae [20] = experiment: Synergistic antibacterial activity against Klebsiella pneumoniae 660/1568 producing KPC-3 assessed as cefepime MIC at 4 ug/ml by broth microdilution method; assay type: functional; conditions: dose 4 µg/ml; how it was run: as §1
Acinetobacter baumannii [21] = experiment: Synergistic antibacterial activity against ADC deleted Acinetobacter baumannii assessed as meropenem MIC at 4 ug/ml by broth microdilution method; assay type: functional; conditions: dose 4 µg/ml
Acinetobacter baumannii [22] = experiment: Synergistic antibacterial activity against Acinetobacter baumannii PR476 producing OXA-24/40 assessed as meropenem MIC at 4 ug/ml by broth microdilution method; assay type: functional; conditions: dose 4 µg/ml
Bacteria [23] = experiment: Inhibition of bacteria ADC-7 assessed as Koff rate using nitrocefin as substrate incubated for 30 mins
Pseudomonas aeruginosa [24] = experiment: Synergistic antibacterial activity against Pseudomonas aeruginosa 776 assessed as cefepime MIC at 4 ug/ml by broth microdilution method; assay type: functional; conditions: dose 4 µg/ml
Acinetobacter baumannii [25] = experiment: Synergistic antibacterial activity against Acinetobacter baumannii PR359 producing OXA-23 assessed as meropenem MIC at 8 ug/ml by broth microdilution method; assay type: functional; conditions: dose 8 µg/ml
How it was run: (§2)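 Broth microdilution per CLSI guidelines in frozen panels. Test compound held at fixed 8 mg/L while the partner β-lactam concentration was increased. Run in triplicate; modal MIC reported.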

Escherichia coli [26] = experiment: Synergistic antibacterial activity against Escherichia coli DH10B transfected with pBC SK (-) OXA-48 assessed as meropenem MIC at 8 ug/ml by broth microdilution method; assay type: functional; conditions: dose 8 µg/ml; how it was run: as §1
Klebsiella pneumoniae [27] = experiment: Synergistic antibacterial activity against Klebsiella pneumoniae 440/1360 producing KPC-2 assessed as cefepime MIC at 8 ug/ml by broth microdilution method; assay type: functional; conditions: dose 8 µg/ml; how it was run: as §1
Acinetobacter baumannii [28] = experiment: Synergistic antibacterial activity against Acinetobacter baumannii PR448 producing OXA-23 assessed as cefepime MIC at 8 ug/ml by broth microdilution method; assay type: functional; conditions: dose 8 µg/ml; how it was run: as §2
Klebsiella pneumoniae [29] = experiment: Synergistic antibacterial activity against Klebsiella pneumoniae 761/1723 producing KPC-3 assessed as cefepime MIC at 8 ug/ml by broth microdilution method; assay type: functional; conditions: dose 8 µg/ml; how it was run: as §1
Acinetobacter baumannii [30] = experiment: Synergistic antibacterial activity against Acinetobacter baumannii PR363 producing OXA-23 assessed as cefepime MIC at 8 ug/ml by broth microdilution method; assay type: functional; conditions: dose 8 µg/ml
Klebsiella pneumoniae [31] = experiment: Synergistic antibacterial activity against Klebsiella pneumoniae 11978 producing OXA-48 assessed as meropenem MIC at 8 ug/ml by broth microdilution method; assay type: functional; conditions: dose 8 µg/ml; how it was run: as §1
Acinetobacter baumannii [32] = experiment: Synergistic antibacterial activity against Acinetobacter baumannii PR408 producing OXA-24/40 assessed as meropenem MIC at 8 ug/ml by broth microdilution method; assay type: functional; conditions: dose 8 µg/ml
Pseudomonas aeruginosa [33] = experiment: Synergistic antibacterial activity against Pseudomonas aeruginosa CL232 assessed as cefepime MIC at 8 ug/ml by broth microdilution method; assay type: functional; conditions: dose 8 µg/ml
Acinetobacter baumannii [34] = experiment: Synergistic antibacterial activity against Acinetobacter baumannii PR381 producing OXA-24/40 assessed as meropenem MIC at 8 ug/ml by broth microdilution method; assay type: functional; conditions: dose 8 µg/ml
Acinetobacter baumannii [35] = experiment: Synergistic antibacterial activity against Acinetobacter baumannii PR408 producing OXA-24/40 assessed as cefepime MIC at 8 ug/ml by broth microdilution method; assay type: functional; conditions: dose 8 µg/ml
Klebsiella pneumoniae [36] = experiment: Synergistic antibacterial activity against Klebsiella pneumoniae 440/1360 producing KPC-2 assessed as meropenem MIC at 8 ug/ml by broth microdilution method; assay type: functional; conditions: dose 8 µg/ml; how it was run: as §1
Acinetobacter baumannii [37] = experiment: Synergistic antibacterial activity against Acinetobacter baumannii PR440 producing OXA-23/24/40 assessed as meropenem MIC at 8 ug/ml by broth microdilution method; assay type: functional; conditions: dose 8 µg/ml
Acinetobacter baumannii [38] = experiment: Synergistic antibacterial activity against ADC deleted Acinetobacter baumannii transfected with pWH1266 OXA-23 assessed as meropenem MIC at 8 ug/ml by broth microdilution method; assay type: functional; conditions: dose 8 µg/ml; how it was run: as §2
Acinetobacter baumannii [39] = experiment: Synergistic antibacterial activity against ADC deleted Acinetobacter baumannii transfected with pWH1266 producing OXA-24/40 assessed as meropenem MIC at 8 ug/ml by broth microdilution method; assay type: functional; conditions: dose 8 µg/ml

SMILES | MIC (Pseudomonas aeruginosa [1]) [µg/mL] | MIC (Klebsiella pneumoniae [2]) [µg/mL] | MIC (Klebsiella pneumoniae [3]) [µg/mL] | MIC (Acinetobacter baumannii [4]) [µg/mL] | MIC (Klebsiella pneumoniae [5]) [µg/mL] | T1/2 (Bacteria [6]) [min] | MIC (Klebsiella pneumoniae [7]) [µg/mL] | MIC (Acinetobacter baumannii [8]) [µg/mL] | MIC (Klebsiella pneumoniae [9]) [µg/mL] | MIC (Acinetobacter baumannii [10]) [µg/mL] | MIC (Klebsiella pneumoniae [11]) [µg/mL] | MIC (Acinetobacter baumannii [12]) [µg/mL] | MIC (Klebsiella pneumoniae [13]) [µg/mL] | MIC (Acinetobacter baumannii [14]) [µg/mL] | MIC (Klebsiella pneumoniae [15]) [µg/mL] | MIC (Klebsiella pneumoniae [16]) [µg/mL] | MIC (Acinetobacter baumannii [17]) [µg/mL] | MIC (Escherichia coli [18]) [µg/mL] | MIC (Pseudomonas aeruginosa [19]) [µg/mL] | MIC (Klebsiella pneumoniae [20]) [µg/mL] | also measured
NC(=O)[C@@H]1CC[C@@H]2CN1C(=O)N2OS(=O)(=O)[O-].[Na+] [AVIBACTAM SODIUM] | > 16 | ≤ 0.12 | > 16 | > 16 | ≤ 0.12 | 14.4 | 1 | > 16 | ≤ 0.12 | 16 | ≤ 0.12 | > 16 | ≤ 0.12 | > 16 | ≤ 0.12 | ≤ 0.12 | > 16 | > 16 | > 16 | ≤ 0.12 | MIC (Acinetobacter baumannii [21]): ≤ 0.12 µg/mL; MIC (Acinetobacter baumannii [22]): 0.25 µg/mL; K (Bacteria [23]): 3.5 10^-4/s
O.O=C(NC1CCNCC1)[C@@H]1CC[C@@H]2CN1C(=O)N2OS(=O)(=O)O [RELEBACTAM] | > 16 | 0.25 | > 16 | > 16 | ≤ 0.12 | 12.8 | > 16 | > 16 | ≤ 0.12 | 16 | 0.25 | > 16 | ≤ 0.12 | > 16 | ≤ 0.12 | ≤ 0.12 | > 16 | > 16 | > 16 | 0.25 | MIC (Acinetobacter baumannii [21]): ≤ 0.12 µg/mL; MIC (Pseudomonas aeruginosa [24]): 16 µg/mL; MIC (Acinetobacter baumannii [22]): 0.25 µg/mL; K (Bacteria [23]): 3 10^-4/s
N#C[C@@H]1CC[C@@H]2CN1C(=O)N2OS(=O)(=O)[O-].[Na+] | > 16 | 0.25 | > 16 | 4 | ≤ 0.12 | 4.1 | ≤ 0.12 | 16 | ≤ 0.12 | 8 | ≤ 0.12 | 2 | ≤ 0.12 | > 16 | ≤ 0.12 | ≤ 0.12 | 16 | > 16 | 16 | 0.25 | MIC (Acinetobacter baumannii [25]): 4 µg/mL; MIC (Escherichia coli [26]): ≤ 0.12 µg/mL; MIC (Klebsiella pneumoniae [27]): 0.25 µg/mL; MIC (Acinetobacter baumannii [28]): 4 µg/mL; MIC (Klebsiella pneumoniae [29]): ≤ 0.12 µg/mL; MIC (Acinetobacter baumannii [30]): 8 µg/mL; MIC (Klebsiella pneumoniae [31]): ≤ 0.12 µg/mL; MIC (Acinetobacter baumannii [32]): > 16 µg/mL; MIC (Pseudomonas aeruginosa [33]): > 16 µg/mL; MIC (Acinetobacter baumannii [34]): > 16 µg/mL; MIC (Acinetobacter baumannii [35]): 8 µg/mL; MIC (Klebsiella pneumoniae [36]): ≤ 0.12 µg/mL; MIC (Acinetobacter baumannii [21]): ≤ 0.12 µg/mL; MIC (Acinetobacter baumannii [37]): 2 µg/mL; MIC (Acinetobacter baumannii [38]): 4 µg/mL; MIC (Acinetobacter baumannii [22]): 0.25 µg/mL; K (Bacteria [23]): 1 10^-3/s; MIC (Acinetobacter baumannii [39]): > 16 µg/mL
